The source made the active and inactive calls. No cut-off for these calls is given here.
Tests used:
[1] = Drug metabolism in po dosed C57BL/6 mouse assessed as psilocin formation measured upto 24 hrs by LC-MS analysis; assay type: ADME, organism-based; details: in vivo, dose 1-10 mg/kg
[2] = Drug metabolism in C57BL/6 mouse assessed as psilocin formation at 1 mg/kg, iv measured upto 24 hrs by LC-MS analysis; assay type: ADME, organism-based; details: in vivo
[3] = Metabolic stability in human liver microsomes assessed as half life at 2.5 uM measured upto 120 mins in presence of NADPH by LC-MS analysis; assay type: ADME, Microsome; details: for t1/2: microsomes, 2 h, 2.5 µM
Outline: (§1)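 2.5 μM compound at 37 °C in 50 mM potassium phosphate pH 7.4 with 3 mM MgCl2, 1 mM EDTA and an NADPH regenerating system. […] Sampled at 0–120 min in 20-min steps, acetonitrile quench, LC-MS of parent. T1/2 from one-phase exponential decay fit.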

[4] = Metabolic stability in human intestine S9 fraction assessed as half life at 2.5 uM measured upto 120 mins in presence of NADPH by LC-MS analysis; assay type: ADME, subcellular; details: s9, 2 h; outline: as §1
[5] = Metabolic stability in human intestine microsomes assessed as half life at 2.5 uM measured upto 120 mins in presence of NADPH by LC-MS analysis; assay type: ADME, Microsome; details: 2 h; outline: as §1
[6] = Drug metabolism in human liver S9 fraction assessed as psilocin formation at 2.5 uM after 120 mins by LC-MS analysis; assay type: ADME, subcellular; details: s9, 2 h
Outline: (§2)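 2.5 μM compound in 50 mM potassium phosphate pH 7.4 with 3 mM MgCl2, 1 mM EDTA and an NADPH regenerating system. Incubated at 37 °C with human liver or intestinal S9 or microsomes (400 μg/mL protein) or 10% human AB serum. Acetonitrile quench, then LC-MS; psilocin concentration read at 120 min.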

[7] = Drug metabolism in human liver microsomes assessed as psilocin formation at 2.5 uM after 120 mins by LC-MS analysis; assay type: ADME, Microsome; details: 2 h; outline: as §2
[8] = Drug metabolism in human intestine S9 fraction assessed as psilocin formation at 2.5 uM after 120 mins by LC-MS analysis; assay type: ADME, subcellular; details: s9, 2 h; outline: as §2
[9] = Drug metabolism in human intestine microsomes assessed as psilocin formation at 2.5 uM after 120 mins by LC-MS analysis; assay type: ADME, Microsome; details: 2 h; outline: as §2
[10] = Drug metabolism in human serum assessed as psilocin formation at 2.5 uM after 120 mins by LC-MS analysis; assay type: ADME, cell-free; details: 2 h; outline: as §2
[11] = Drug metabolism in C57BL/6 mouse assessed as psilocin formation at 10 mg/kg, po measured at 24 hrs by LC-MS analysis; assay type: ADME, organism-based; details: in vivo
[12] = Drug metabolism in C57BL/6 mouse assessed as psilocin Cmax at 3 mg/kg, po measured upto 24 hrs by LC-MS analysis; assay type: ADME, organism-based; parameters: dose 3 mg/kg, time < 24 hrs, route po; details: in vivo
[13] = Drug metabolism in C57BL/6 mouse assessed as psilocin Cmax at 10 mg/kg, po measured upto 24 hrs by LC-MS analysis; assay type: ADME, organism-based; parameters: time < 24 hrs, dose 10 mg/kg, route po; details: in vivo
[14] = Drug metabolism in C57BL/6 mouse assessed as psilocin AUC(0 to last) at 3 mg/kg, po measured upto 24 hrs by LC-MS analysis; assay type: ADME, organism-based; parameters: time < 24 hrs, dose 3 mg/kg, route po; details: in vivo
[15] = Drug metabolism in C57BL/6 mouse assessed as psilocin AUC(0 to last) at 10 mg/kg, po measured upto 24 hrs by LC-MS analysis; assay type: ADME, organism-based; parameters: dose 10 mg/kg, time < 24 hrs, route po; details: in vivo
[16] = Drug metabolism in C57BL/6 mouse assessed as psilocin formation at 10 mg/kg, po measured after 8 hrs by LC-MS analysis; assay type: ADME, organism-based; details: in vivo
[17] = system: Mus musculus; assay: Psychedelic activity in mouse assessed as head-twitch response at 1 mg/kg, po measured upto 90 mins; assay type: functional, organism-based
Outline: (§3)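 C57BL/6 mice, singly housed for 2 days, with 30-min predose chamber acclimation. Single oral 1 mg/kg dose from 100 mM DMSO stock diluted in 0.9% saline; vehicle 1% DMSO in saline. Video-recorded after dosing; head twitches scored blind per 15-min interval (reference time course) or for the 15–30 min window. n = 2–4; one-way ANOVA.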

[18] = system: Mus musculus; assay: Anxiolytic activity in mouse assessed as reduction in MCSP induced marble-burying behavior by measuring decrease in number of buried marbles at 1 mg/kg, po measured upto 7 days; assay type: functional, organism-based; details: time <= 7.0 day
Outline: (§4)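 Mixed-sex C57BL/6 mice, singly housed. Stress group: 7-day mild chronic stress paradigm with corticosterone 25 μg/mL in 1% ethanol drinking water plus daily 30-min restraint over the last 5 days; controls unstressed. Single oral dose in saline with 1% DMSO at 2.5 μL/g, given 24 h after stress. 10 marbles on 5 cm bedding; % buried over 20 min on days 1 and 7. Ordinary one-way ANOVA; n = 6–11.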

[19] = Anxiolytic activity in non-stressed mouse assessed as reduction in marble-burying behavior by measuring decrease in number of buried marbles at 1 mg/kg, po measured upto 7 days; assay type: toxicity, organism-based; details: in vivo, 168 h, time < 7 day; outline: as §4
[20] = Metabolic stability in human liver S9 fraction assessed as half life at 2.5 uM measured upto 120 mins in presence of NADPH by LC-MS analysis; assay type: ADME, subcellular; details: for t1/2: s9, 2 h, 2.5 µM; outline: as §1
[21] = Metabolic stability in human serum assessed as half life at 2.5 uM measured upto 120 mins in presence of NADPH by LC-MS analysis; assay type: ADME, cell-free; details: 2 h; outline: as §1
[22] = system: Mus musculus; assay: Psychedelic activity in mouse assessed as head-twitch response at 1 mg/kg, po measured after 15 to 30 mins; assay type: functional, organism-based; details: time 15-30 min; outline: as §3
[23] = system: Mus musculus; assay: Anxiolytic activity in non-stressed mouse assessed as reduction in marble-burying behavior by measuring decrease in number of buried marbles at 10 mg/kg, po measured after 1 day; assay type: functional, organism-based
[24] = system: Mus musculus; assay: Anxiolytic activity in non-stressed mouse assessed as reduction in marble-burying behavior by measuring decrease in number of buried marbles at 10 mg/kg, po measured upto 7 days; assay type: functional, organism-based; details: time <= 7.0 day

SMILES	Drug metabolism [1]	Drug metabolism [2]	t1/2 [3] [min]	t1/2 [4] [min]	t1/2 [5] [min]	Drug metabolism [6] [µM]	Drug metabolism [7] [µM]	Drug metabolism [8] [µM]	Drug metabolism [9] [µM]	Drug metabolism [10] [µM]	Drug metabolism [16]	t1/2 [20] [min]	t1/2 [21] [min]	Activity [22]	Activity [23]	further results
CN(C)CCc1c[nH]c2cccc(OC(=O)OCc3ccccc3)c12	Dose-Dependent Effect	Metabolite_Detected	113	529	211	0.084	0.114	0.044	0.038	0	–	–	–	–	–	Drug metabolism [11]: Metabolite_Detected
CN(C)CCc1c[nH]c2cccc(OP(=O)(O)O)c12 [PSILOCYBIN]	Dose-Dependent Effect	–	–	–	195	0	0	0.621	0.172	0	Metabolite_Notdetected	–	–	–	–	Cmax [12]: 0.0529 µg/mL; Cmax [13]: 0.243 µg/mL; AUClast [14]: 0.0844 µg·h/mL; AUClast [15]: 0.3973 µg·h/mL; Activity [17]: Active; Activity [18]: Active; Activity [19]: Non-Toxic
CCCC(=O)OCOc1cccc2[nH]cc(CCN(C)C)c12	Dose-Dependent Effect	–	3	241	74	0.012	0.073	0.018	0.043	0	Metabolite_Notdetected	4	2	inactive	–	–
CN(C)CCc1c[nH]c2cccc(OC(=O)SCc3ccccc3)c12	Dose-Dependent Effect	Metabolite_Detected	–	50	71	1.233	2.105	0	0.156	0.385	Metabolite_Notdetected	–	14	Active	Active	half-life at 2.5 µM ([20]; liver S9 fraction): 5 min; half-life at 2.5 µM ([3]; liver microsomes): 6 min; Activity [24]: Active
CN(C)CCc1c[nH]c2cccc(OC(=O)OCC3CC3)c12	Dose-Dependent Effect	Metabolite_Detected	4	327	271	1.177	1.929	0.224	0.157	0.361	–	9	3	inactive	–	Drug metabolism [11]: Metabolite_Detected
COc1ccc(C(=O)Oc2cccc3[nH]cc(CCN(C)C)c23)cc1	Dose-Dependent Effect	Metabolite_Detected	17	132	315	1.95	2.718	0.114	0.041	1.097	Metabolite_Notdetected	21	1	Active	Active	Activity [24]: Active
CN(C)CCc1c[nH]c2cccc(OC(=O)CC3CC3)c12	Dose-Dependent Effect	Metabolite_Detected	1	104	62	1.343	1.89	1.384	0.927	0.778	Metabolite_Notdetected	3	1	Active	Active	–
CCCCC(=O)OCOc1cccc2[nH]cc(CCN(C)C)c12	Dose-Dependent Effect	Metabolite_Detected	4	39	112	0.07	0.132	0.055	0.081	0	Metabolite_Notdetected	5	3	–	–	–
CN(C)CCc1c[nH]c2cccc(OC(=O)c3c(F)c(F)c(F)c(F)c3F)c12	Dose-Dependent Effect	–	1	56	32	1.244	2.554	0.533	0.786	0.45	Metabolite_Notdetected	1	0.7	Active	–	–

— ChEMBL document CHEMBL5335796, “Novel Psilocin Prodrugs with Altered Pharmacological Properties as Candidate Therapies for Treatment-Resistant Anxiety Disorders” (J Med Chem, 2024)
